Legend:
Motilin receptor [1] = molecular target: T1, Motilin receptor (Homo sapiens, UniProt O43193); experiment: Activity at human MOTR expressed in CHO cells assessed as inhibition of motilin-induced calcium release upto 10 uM; format: functional, cell-based; details: filed as antagonist
Summary of the method: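 Aequorin luminescence assay on whole CHO cells expressing cloned human motilin receptor, measuring inhibition of motilin-induced Ca2+ release. Agonist activity was also checked at concentrations up to 10 µM. Compounds were TFA salts held as 10 mM DMSO stocks at -60 °C.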

Motilin receptor [2] = molecular target: T1, Motilin receptor; experiment: Displacement of [125I]motilin from human MOTR
Summary of the method: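 Competition binding on isolated membranes expressing human motilin receptor, with radioiodinated porcine motilin ([125I]-motilin) as tracer. 11-point concentration curves gave Ki, with a top test concentration of 10 µM. Compounds came from 10 mM DMSO stocks stored at -60 °C.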

Motilin receptor [3] = molecular target: T1, Motilin receptor; experiment: Activity at human MOTR expressed in CHO cells assessed as inhibition of motilin-induced calcium release; format: functional, cell-based
Summary of the method: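 Whole CHO cells expressing cloned human motilin receptor; intracellular Ca2+ release evoked by motilin read out by aequorin luminescence. Compounds were tested in antagonist mode and also checked for agonist activity at concentrations up to 10 µM. Compound stocks were 10 mM in DMSO, stored at -60 °C.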

Oryctolagus cuniculus = species: Oryctolagus cuniculus; experiment: Antagonist activity against rabbit duodenum; details: read-out: pA2 (converted)

T1 sequence (O43193 whole entry): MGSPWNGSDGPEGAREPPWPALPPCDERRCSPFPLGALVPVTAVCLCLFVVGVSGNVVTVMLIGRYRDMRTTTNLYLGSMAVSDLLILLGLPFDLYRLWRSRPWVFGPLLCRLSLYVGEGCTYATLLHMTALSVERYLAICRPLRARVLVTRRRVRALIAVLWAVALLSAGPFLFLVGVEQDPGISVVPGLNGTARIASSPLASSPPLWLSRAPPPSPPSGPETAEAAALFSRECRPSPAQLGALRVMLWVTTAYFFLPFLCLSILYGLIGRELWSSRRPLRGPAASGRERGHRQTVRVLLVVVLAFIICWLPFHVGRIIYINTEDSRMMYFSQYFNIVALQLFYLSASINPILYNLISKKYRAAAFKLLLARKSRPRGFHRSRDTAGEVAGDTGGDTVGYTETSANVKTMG

| Compound | Activity (Motilin receptor [1]) | Ki (Motilin receptor [2]) [nM] | IC50 (Motilin receptor [3]) [nM] | Kb (Oryctolagus cuniculus) [nM] |
| --- | --- | --- | --- | --- |
| CCC[C@@H]1NC(=O)[C@@H](C(C)C)NC(=O)[C@@H](Cc2ccc(O)cc2)NCCCc2ccccc2/C=C\CCNC1=O | Antagonist | 7290 | – | – |
| CCC[C@@H]1NC(=O)[C@@H](C(C)C)NC(=O)[C@@H](Cc2ccc(O)cc2)NCCc2ccccc2/C=C/CNC1=O | Antagonist | 9730 | – | – |
| CCC[C@@H]1NC(=O)[C@@H](C(C)C)NC(=O)[C@@H](Cc2ccc(O)cc2)NCCCc2ccccc2/C=C/CNC1=O | Antagonist | > 10000 | – | – |
| CCC[C@@H]1NC(=O)[C@@H](C(C)C)NC(=O)[C@@H](Cc2cccc3ccccc23)NCCOc2ccccc2CCCNC1=O | Antagonist | 8.3 | – | – |
| CCC[C@@H]1NC(=O)[C@@H](C(C)C)NC(=O)[C@@H](Cc2ccc(O)cc2)NCCOc2ccccc2/C=C/CNC1=O | Antagonist | 137 | 74 | – |
| CCC[C@@H]1NC(=O)[C@@H](C(C)C)NC(=O)[C@@H](CCCCN)NCCOc2ccccc2/C=C/CNC1=O | Antagonist | > 10000 | – | – |
| CC(C)C[C@H]1C(=O)NCCCc2ccccc2OCCN[C@H](Cc2ccc(O)cc2)C(=O)N[C@H](C(C)C)C(=O)N1C | Antagonist | 222 | – | – |
| CCC[C@@H]1NC(=O)[C@@H](C(C)C)NC(=O)[C@@H](Cc2ccc(O)cc2)NCCOc2ccccc2CCCNC1=O | Antagonist | 55 | – | – |
| CC(C)[C@H]1NC(=O)[C@@H](Cc2ccc(O)cc2)NCCOc2ccccc2/C=C/CNC(=O)[C@H](C)NC1=O | Antagonist | 1390 | – | – |
| CCC[C@@H]1NC(=O)[C@@H](C(C)C)NC(=O)[C@@H](Cc2ccc(OC)cc2)NCCOc2ccccc2CCCNC1=O | Antagonist | 8 | 23 | 100 |
| CCC[C@@H]1NC(=O)[C@H](C(C)C)NC(=O)[C@@H](Cc2ccc(O)cc2)NCCOc2ccccc2/C=C/CNC1=O | Antagonist | > 10000 | – | – |
| CCC[C@@H]1NC(=O)[C@@H](C(C)C)NC(=O)[C@@H](Cc2ccc(O)cc2)NCCc2ccccc2CCCCNC1=O | Antagonist | 6060 | – | – |
| CCC[C@@H]1NC(=O)[C@@H](C(C)C)NC(=O)[C@@H](Cc2ccccc2)NCCOc2ccccc2CCCNC1=O | Antagonist | 57 | – | – |
